# High-throughput results deposited in PubChem BioAssay by several laboratories.
# Compounds with a hit are over-represented: about 4.9% of the library has one in this group of screens.
# APP 5'UTR act: activators of APP 5'UTR luciferase reporter, primary screen, SH-SY5Y cells; SH-SY5Y APP 5'UTR luciferase reporter, luminescence; zero percent = DMSO vehicle wells; activation, % at 2 µM; 1% of 190,000 active;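 active means activation above a set limit, based on mean plus 3 SD of controls, cut at about 140% in these data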
# STAT1 blocker: STAT1 signaling inhibitors, primary screen, cell-based, HTS, luciferase reporter. NIH 3T3 STAT1-luciferase reporter, IFN-gamma, luminescence. inhibition, % at 5.5 µM. 0.35% of 200,000 active. AID 920, 2007;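 active means inhibition above a set limit, the mean inhibition across all tested compounds plus 3 SD, cut at about 34% in these data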;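 further: 0% = IFN-gamma with DMSO and 100% = IFN-gamma with 300 µM nifuroxazide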
# NF-kB expr up: activators of NF-kB expression in neurons, primary screen, cell-based, HTS. human neuronal cells, NF-kB reporter expression; hits give high values. fold change at 12.5 µM. 1.6% of 190,000 active; in the data active means fold change above about 3.3
# STAT1 activator: STAT1 signaling activators, primary screen, cell-based, HTS, luciferase reporter | NIH 3T3 STAT1-luciferase reporter, IFN-gamma, luminescence; 100% = IFN-gamma alone, no compound | activation (% of control), % at 5.5 µM | 2.6% of 200,000 active | AID 932, 2007;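 active means activation above the screen-wide mean activation plus 3 SD, cut at about 130% in these data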;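 further: raw ratio to IFN-gamma control signal so 100% means no change and 0% no light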
# STAT3 act: IL-6 driven STAT3 reporter potentiators, primary screen, U3A cells, luciferase, luminescence, MLSCN library. activation (% of control), % at 5.6 µM. AID 871, 2007. IL-6 STAT3-luciferase reporter; 100% = signal with IL-6 EC80 alone. 0.91% of 190,000 active;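 active means activation above the screen-wide mean of compound activation plus 3 SD, cut at about 130% in these data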;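 further: 0% = background luminescence of wells with medium and substrate only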
#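 System – human U3A cells carrying STAT3-luciferase construct · Probe or stimulus – Interleukin-6, 33 ng/mL · Schedule – compound 1 h, then IL-6 6 h at 37 °C · Signal – luminescence from STAT3-driven luciferase reporter · Evaluation – percent of IL-6-only median luminescence · Benchmarks – IL-6-only high control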
# STAT3 inh: IL-6 driven STAT3 reporter inhibitors, primary screen, U3A cells, luciferase, luminescence, MLSCN library. inhibition, % at 5.5 µM. 0.89% of 190,000 active. AID 862, 2007. IL-6 STAT3-luciferase reporter; host cell line lacks STAT1;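 active means inhibition above the mean inhibition across all screened compounds plus 3 SD, cut at about 44% in these data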;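 further: 0% = DMSO only wells and 100% = 100 µM nifuroxazide control wells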
# Starred values were filed as active, the others as inactive; x = no result given.
SMILES,APP 5'UTR act,STAT1 blocker,NF-kB expr up,STAT1 activator,STAT3 act,STAT3 inh
COC(=O)c1sccc1NC(=S)N1CC(C)CC(C)C1 (configuration not stated),x,0.9,1.01,98.6,100.2,-0.1
O=[N+]([O-])c1cc(/C=N/N2CCCCC2)ccc1Cl,4.3,-35.3,3.19,132.5*,94.1,11.0
Cc1c(Cl)cccc1NC(CC(=O)c1ccccc1)C(=O)OCC(=O)c1cccs1 (configuration not stated),9.2,1.7,1.02,98.5,121.4,-23.2
NC(=O)NCc1ccccc1,-2.7,-7.9,0.93,108.9,x,x
CSc1nc2ccc(NC(=O)c3cc4ccccc4o3)cc2s1,139.9*,-43.0,4.87*,139.2*,78.0,23.2
O=C1CCCCC1C(=O)c1cn(-c2ccc(Cl)c(Cl)c2)nn1 (configuration not stated),19.1,-33.0,1.8,129.3*,99.2,12.5
O=C(COC(=O)c1cccnc1Cl)c1ccccc1,-0.2,-32.9,1.31,130.0*,102.9,1.3
COCCNc1ncnc2c1cnn2-c1ccc(Cl)cc1,197.2*,-61.6,7.43*,156.3*,84.7,25.1
Cc1cc(C(F)(F)F)nc(-n2cc(-c3cccc(N)c3)nn2)n1,1.5,-6.9,1,105.4,87.0,24.6
O=S(=O)(Cc1cc(N2CCOCC2)nc(-c2ccccn2)n1)c1ccccc1,-15.2,-9.4,1.51,109.4,104.0,-2.3
Nc1cccc(-c2cn3cc(C(F)(F)F)cc(Cl)c3n2)c1,x,-32.9,6.79*,129.6*,108.1,-4.0
Cc1ccc(-c2nnc(-c3ccccc3)o2)cc1,132.6,-30.2,7.87*,127.9,84.4,20.0
O=C(CCN1C(=O)c2ccccc2C1=O)N1CCOCC1,16.2,0.7,1.32,100.8,98.4,4.9
CCN=C1NN=C(c2ccc(C)cc2)CS1,63.3,15.9,1.63,85.8,49.4,65.8*
O=C(Nc1ccc2nsnc2c1)NC1CCCCC1,92.0,-34.0,3.77*,131.4*,106.6,-7.6
CC(C)CCn1nnnc1CN1CCN(c2ccccc2)CC1,11.7,-5.8,1,105.0,100.8,3.0
Cc1csc(NC(=O)CSc2nsc(SCC(=O)Nc3nc(C)cs3)c2C#N)n1,126.2,-34.9,1.72,132.0*,79.8,25.3
c1ccc(CSc2ncn(-c3ccccc3)n2)cc1,129.7,-48.3,4.31*,144.0*,102.7,5.8
Cc1cc2ccccn2c1C(=O)Nc1ccccc1,35.1,-12.3,2.03,111.7,134.2*,-43.2
Cc1c(NC(=O)CCc2ccccc2)cccc1[N+](=O)[O-],27.4,2.7,1.09,96.5,104.4,-4.1
CC1CC(NS(=O)(=O)c2cccs2)CC(C)(C)C1 (configuration not stated),6.2,4.9,1.17,95.5,108.4,-8.6
CN1CCN(C(=O)CSc2ccc(C(F)(F)F)cc2[N+](=O)[O-])CC1,25.7,2.3,1.22,97.4,108.7,-9.2
C/C(N)=C(/C#N)C(=O)CSc1nnc(-c2ccc(OC(F)F)cc2)o1,113.2,-52.4,4.79*,147.5*,117.2,-18.4
O=c1c2c(nc3cc(-c4cccc(F)c4)[nH]n13)CCC2,109.3,-32.4,4.2*,130.1*,80.0,27.2
O=C(Nc1ccccn1)c1ccco1,15.2,-15.8,1.26,114.5,101.7,2.0
SMILES,APP 5'UTR act,STAT1 blocker,NF-kB expr up,STAT1 activator,STAT3 act,STAT3 inh
O=C(Oc1ccc(-c2cnc3ccccc3n2)cc1)c1ccc(Cl)c([N+](=O)[O-])c1,137.7*,-27.2,1.79,124.9,97.9,9.8
CCCCC(=O)Nc1ccccc1C(=O)OCC(=O)c1ccc2c(c1)OCCO2,70.0,-35.7,0.84,132.5*,94.2,2.8
Cc1ccc(-c2csc(NC(=O)c3ccno3)n2)cc1,13.4,-34.3,1.4,131.1*,98.5,1.7
N#C/C(=N\Nc1ccc(F)cc1)C(=N)N1CCCCCC1,185.2*,-55.3,7.72*,150.1*,84.8,20.2
Cc1ccc(-n2c(=O)[nH]c3ncccc3c2=O)cc1,8.3,-3.9,1.07,102.3,101.0,4.1
Cc1cc(/C=C2\SC(=Nc3ccccc3)NC2=O)c(C)n1-c1ccc(S(N)(=O)=O)cc1,-52.7,-0.1,1.33,100.6,105.7,3.3
Cc1c2c(nc3nnnn13)CCCC2,17.8,3.3,1.38,94.3,100.3,4.4
O=C(CCS(=O)(=O)c1ccccc1)NCCS(=O)(=O)c1ccccc1,0.3,1.2,1.11,99.4,103.0,-1.2
Cc1cc(SCC(=O)Nc2cccc(S(=O)(=O)NC3=NCCCCC3)c2)c(C)cc1Br,13.5,0.2,3.39*,99.8,101.7,6.6
N/C(=N\OC(=O)c1ccc2ccccc2c1)c1ccccn1,158.2*,70.6*,4.28*,33.8,38.5,76.4*
CC(C)[C@H](NC(=O)c1ccccc1Cl)C(=O)NC1CCCCCC1,-1.1,0.4,1.25,99.5,98.0,4.5
Cc1sc2nc(SCC(=O)C(C)(C)C)n(Cc3ccco3)c(=O)c2c1C,4.2,3.2,2,97.1,107.4,-3.7
NS(=O)(=O)c1ccc(N=NN2CCCCC2)cc1,31.5,-22.9,1.91,119.7,115.4,-16.8
Cc1cc(NC(=O)CSc2nnc(-c3c[nH]c4ccccc34)n2C)no1,0.6,8.9,0.89,90.7,x,x
COc1ccc(-n2nc([N+](=O)[O-])c(=NCCc3ccc(C)cc3)n2O)cc1,7.4,-5.5,1.31,103.7,103.6,-2.4
Cc1nnc(NC(=O)C2COc3ccccc3O2)s1 (configuration not stated),18.6,-33.4,1.61,128.9*,115.8,-14.3
CC(C)(C)C(=O)NC(=S)NCc1ccccc1,4.9,8.0,1,92.8,96.8,6.3
O=C(Nc1nnc(C2CCCCC2)s1)c1ccco1,-2.0,-32.7,2.18,129.6*,95.4,6.1
Cn1cc2cc([N+](=O)[O-])ccc2n1,-19.4,0.8,1.16,98.9,93.9,11.2
CC1=CC(=C2C(=O)c3ccccc3C2=O)C=C(C)O1,11.3,-26.3,2.37,124.1,89.4,14.8
CCOC(=O)c1cnc2c(N=Nc3ccccc3)c(N)nn2c1N,20.4,-42.0,1.62,137.5*,83.7,24.9
Cc1cc(C)n2nc(-c3ccsc3-n3c(C)ccc3C)cc2n1,6.2,-3.1,1.02,102.8,95.7,15.0
O=C(CSC1=Nc2ccccc2C2=NC(Cc3c[nH]c4ccccc34)C(=O)N12)NC1CCCCC1 (configuration not stated),4.1,-2.3,0.55,102.1,118.1,-25.5
O=c1oc2ccccc2cc1NCc1ccccc1O,79.6,-2.7,3.58*,102.5,105.9,-1.8
